From PubChem BioAssay
Calls of active or inactive are those of the source.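 Rule for the calls, unless noted: active = inhibition of the reporter signal at or above 50%; inactive = inhibition below 50%.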

How the values were obtained:
[1] = inhibitors of TNFa-induced NFkB p65 translocation, primary screen, imaging, HUVEC, MLSMR starter and 10KST1 sets (AID 438;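 active = inhibition above 20% together with a positive visual image hit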;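 note: compound added about 3h40 before a 20 min TNFalpha stimulation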;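 for inhibition: signal is the nuclear over cytoplasmic p65 intensity ratio per well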); conditions: HUVEC TNFa-induced p65 nuclear translocation; cell count: measured here: nuclei count (cytotoxicity indicator), at 2.08 µM; inhibition: at 2 µM, stronger effect = higher value, 0% TNFa-plus-vehicle, 100% no-TNFa wells
[2] = reduction of polyQ htt aggregates in cells – imaging, exon1htt(103Q)mCFP cells, high-content imaging, primary screen (AID 483;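 active = visual image review flags a hit and inhibition of aggregation exceeds 20%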;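 note: compound exposure lasted 3 days before fixation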;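 for nuclei count: percent of the per-plate median nuclei count of sample wells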); conditions: exon1htt(103Q)mCFP cell line, aggregate imaging, at 2 µM; inhibition of aggregation: stronger effect = higher value; nuclei count: measured here: cell count, toxicity
[3] = endothelial E-selectin expression blockers – imaging, HUVEC, immunofluorescence, MLSMR starter and 10KST1 sets, primary screen (AID 487;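 active = visually confirmed hit in the image check and inhibition above 20%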;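 for inhibition: signal is fraction of cell area covered by stained E-selectin grains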;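 for nuclei count: 100% = median nuclei count of all wells on the same plate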); conditions: HUVEC TNFalpha-induced E-selectin immunofluorescence imaging, at 2 µM; inhibition: stronger effect = higher value; nuclei count: measured here: cell number, toxicity
[4] = target: Voltage-gated potassium channel subunit beta-2 (Rattus norvegicus) (UniProt P62483); assay: inhibitors of rat Kvbeta2 reductase activity – biochemical, NADPH fluorescence, primary screen (AID 622;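 active = fluorescence slope higher than the sample average by over 3 SD, cut at about -0.22 in these data, passing the limit was not always enough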;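 note: slope of raw intensity against log time taken from 70 to 1610 s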); conditions: recombinant KvBeta, 4-cyanobenzaldehyde reduction, at 10 µM, stronger effect = higher value
[5] = target: Voltage-gated potassium channel subunit beta-2 (Rattus norvegicus) (UniProt P62483); assay: enhancers of rat Kvbeta2 NADPH turnover – biochemical, NADPH fluorescence, primary screen (AID 623;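 active = NADPH fluorescence slope more negative than the mean of all samples by about 3 SD, 99.7% confidence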;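 note: fluorescence intensity change per second fitted from 20 to 320 s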); conditions: Recombinant KvBeta, NADPH fluorescence decrease slope, 10 min; at 10 µM; stronger effect = lower value
[6] = target: Muscarinic acetylcholine receptor M4 (Homo sapiens) (UniProt P08173); assay: M4-linked GIRK flux change, two-sided – cell-based, HEK293 M4/GIRK, thallium flux, BTC-AM, M4 allosteric agonist project, primary screen (AID 625;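 active = fluorescence slope after compound addition differing from the mean of all tested samples at 99.7% confidence, mostly higher but some lower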;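 note: thallium influx through GIRK channels coupled to M4 in HEK293 cells with BTC-AM dye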); conditions: at 10 µM, actives lie on both sides
How it was run: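 Material: HEK293 cells with M4 receptor and GIRK channels; Times: cells overnight at 37 °C, BTC-AM loading 1 h, reads 2 min total; Technique: kinetic BTC-AM fluorescence sampled at 1 Hz, 10 s pre-addition baseline; Read-out basis: slope over 15–24 s of trace normalized to starting intensity; Controls: carbachol positive, DMSO negative.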

[7] = blockers of RIG-like receptor reporter activation – cell-based, Sendai virus stimulus, luciferase, 10K MLSCN set, TLR/RLR signaling modifier project, primary screen (AID 602276;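 active = inhibition at or above 50% at 10 µM; inactive = inhibition below 50%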;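 note: firefly luciferase from ISG56 promoter only with Renilla not read in this screen; 0% = Sendai virus plus DMSO and 100% = medium plus DMSO without virus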); conditions: HEK293 RL24 IRF3 luciferase reporter, at 10 µM, stronger effect = higher value
[8] = TLR3 IRF3 reporter activation blockers – cell-based, poly I:C stimulus, luciferase, 10K MLSCN set, primary screen (AID 602277); conditions: HEK293-TLR3 RL24 IRF3 luciferase reporter, at 10 µM, stronger effect = higher value

Sequence of Muscarinic acetylcholine receptor M4 (Homo sapiens) (P08173 whole entry, looked up): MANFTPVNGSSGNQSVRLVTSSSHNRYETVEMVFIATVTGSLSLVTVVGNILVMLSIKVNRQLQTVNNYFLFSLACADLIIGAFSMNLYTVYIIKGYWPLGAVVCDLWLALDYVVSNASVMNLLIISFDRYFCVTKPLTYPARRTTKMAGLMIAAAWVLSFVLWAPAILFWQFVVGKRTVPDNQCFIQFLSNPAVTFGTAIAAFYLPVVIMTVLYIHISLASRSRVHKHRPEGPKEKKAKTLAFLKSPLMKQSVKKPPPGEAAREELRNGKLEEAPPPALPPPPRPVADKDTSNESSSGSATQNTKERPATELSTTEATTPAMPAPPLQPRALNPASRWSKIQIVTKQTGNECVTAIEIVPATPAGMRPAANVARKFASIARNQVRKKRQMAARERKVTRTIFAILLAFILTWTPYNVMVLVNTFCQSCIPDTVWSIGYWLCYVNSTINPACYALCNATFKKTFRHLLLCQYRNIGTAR
Sequence of Voltage-gated potassium channel subunit beta-2 (Rattus norvegicus) (P62483 whole entry, looked up): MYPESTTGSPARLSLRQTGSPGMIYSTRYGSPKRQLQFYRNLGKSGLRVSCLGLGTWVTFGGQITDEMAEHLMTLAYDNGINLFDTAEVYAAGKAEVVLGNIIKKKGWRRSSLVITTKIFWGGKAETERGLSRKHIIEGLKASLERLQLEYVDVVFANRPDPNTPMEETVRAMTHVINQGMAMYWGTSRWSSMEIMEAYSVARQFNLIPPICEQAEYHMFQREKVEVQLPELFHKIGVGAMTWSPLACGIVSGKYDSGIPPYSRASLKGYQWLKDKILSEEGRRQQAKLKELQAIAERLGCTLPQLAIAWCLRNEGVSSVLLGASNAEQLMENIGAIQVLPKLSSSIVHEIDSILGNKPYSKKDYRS

SMILES	cell count [1]	inhibition [1]	inhibition of aggregation [2]	nuclei count [2]	inhibition [3]	nuclei count [3]	fluorescence slope [4]	NADPH fluorescence slope [5]	fluorescence slope [6]	inhibition [7]	inhibition [8]
CC1(C)NC(=O)N(CC(O)CN(Cc2ccccc2)Cc2ccccc2)C1=O (stereo not drawn)	606	9.2% (inactive)	14% (inactive)	84.4%	-13% (inactive)	113%	-0.299 (inactive)	-4e-05 (inactive)	0.00564 (inactive)	9.57% (inactive)	21.2% (inactive)
Cc1occc1-c1nnc(SCC(=O)NCC2CCCO2)n1C (stereo not drawn)	687	-0.3% (inactive)	-23% (inactive)	120%	40.7% (inactive)	95%	-0.521 (inactive)	0.00013 (inactive)	0.0055 (inactive)	16.7% (inactive)	10.3% (inactive)
CC(Sc1nnnn1-c1ccccc1)C(=O)Nc1ccc(Cl)cn1 (stereo not drawn)	570	-12.8% (inactive)	-5.6% (inactive)	108%	-139% (inactive)	131%	-0.426 (inactive)	2.6e-05 (inactive)	0.00566 (inactive)	16% (inactive)	19.9% (inactive)
CCOc1ccccc1N1CCN(S(=O)(=O)c2cccc3nsnc23)CC1	453	3.9% (inactive)	-10.4% (inactive)	94%	-6.6% (inactive)	106%	-0.472 (inactive)	2.9e-06 (inactive)	0.00356 (inactive)	22.8% (inactive)	18.5% (inactive)
CC(=O)c1cc2c(=O)c3cc(C)ccc3oc2nc1C	410	5.3% (inactive)	7.1% (inactive)	93.5%	-96.2% (inactive)	187%	-0.346 (inactive)	5.2e-06 (inactive)	0.00597 (inactive)	-28.2% (inactive)	-91.3% (inactive)
COc1ccc(CN2CC(C(=O)NCCCOC(C)C)CC2=O)cc1 (stereo not drawn)	766	-12.7% (inactive)	-17.1% (inactive)	102%	-63.4% (inactive)	122%	-0.522 (inactive)	-6.3e-05 (inactive)	0.00604 (inactive)	-10% (inactive)	-6.2% (inactive)
O=C(NCCc1ccccc1)c1cc(-c2ccco2)on1	384	-8.7% (inactive)	7.8% (inactive)	102%	-29.5% (inactive)	96.5%	-0.473 (inactive)	-5.1e-05 (inactive)	0.00445 (inactive)	-44.9% (inactive)	-169% (inactive)
CCn1c(SC)nc2c(c1=O)SC(C)C2 (stereo not drawn)	570	-4.9% (inactive)	-5% (inactive)	112%	-20.6% (inactive)	118%	-0.432 (inactive)	-8.5e-05 (inactive)	0.00648 (inactive)	6.41% (inactive)	15.1% (inactive)
COC(=O)c1ccc2ncccc2c1	378	2.6% (inactive)	9.1% (inactive)	106%	-10.4% (inactive)	95.7%	-0.536 (inactive)	-8.5e-05 (inactive)	0.00451 (inactive)	-15.2% (inactive)	-24.8% (inactive)
CC(C)=CC(=O)OCC(=O)NC(=O)NC(C)(C)C	220	13.1% (inactive)	14.1% (inactive)	97.7%	3.9% (inactive)	98.5%	-0.591 (inactive)	-1.3e-05 (inactive)	0.00792 (inactive)	-2.29% (inactive)	9.61% (inactive)
O=C(NCc1nnc(SCC(=O)N2CCCCCC2)o1)c1ccco1	595	-15.7% (inactive)	12.1% (inactive)	124%	-52.2% (inactive)	106%	-0.516 (inactive)	-2.1e-05 (inactive)	0.00384 (inactive)	6.86% (inactive)	11% (inactive)
CCC(=O)OC1(C#CCOc2ccc(OC)cc2)CCN(C)CC1	393	-6.5% (inactive)	-20.2% (inactive)	113%	-43.3% (inactive)	142%	-0.61 (inactive)	-2.5e-05 (inactive)	0.00292 (inactive)	17.8% (inactive)	16% (inactive)
CCCCCn1c(CN(C)Cc2ccccc2)nc2c1c(=O)n(C)c(=O)n2C	529	-12.2% (inactive)	-2% (inactive)	86.5%	-110% (inactive)	110%	-0.46 (inactive)	-9.4e-05 (inactive)	0.00453 (inactive)	18.2% (inactive)	-3.26% (inactive)
OCc1nc(CO)n(Cc2ccccc2)n1	447	-17.6% (inactive)	-12.2% (inactive)	112%	42.4% (inactive)	86.8%	-0.501 (inactive)	-4.7e-05 (inactive)	0.00536 (inactive)	7.11% (inactive)	19.9% (inactive)
CN(C=O)CP(=O)(O)CCN1CCCC1=O	447	7% (inactive)	19.4% (inactive)	90.6%	27% (inactive)	106%	-0.589 (inactive)	-5.8e-05 (inactive)	0.00412 (inactive)	14.6% (inactive)	25.4% (inactive)
O=S1(=O)C=CC(Nc2cccc(Cl)c2)C1 (stereo not drawn)	682	-1% (inactive)	-6.1% (inactive)	97.2%	-7.5% (inactive)	98.1%	-0.447 (inactive)	-6.1e-05 (inactive)	0.0065 (inactive)	22.9% (inactive)	30.3% (inactive)
COc1ccc(CC(=O)OCC(=O)NC(=O)NC2CCCCC2)cc1	505	-13.7% (inactive)	-0.9% (inactive)	80.9%	-5.5% (inactive)	121%	-0.509 (inactive)	4.4e-05 (inactive)	0.00502 (inactive)	9.64% (inactive)	15.4% (inactive)
COc1ccc(OC)c(NC(=O)CSc2ncccc2C(=O)O)c1	409	0% (inactive)	-10.4% (inactive)	7.1%	-120% (inactive)	125%	-0.495 (inactive)	-0.000268 (inactive)	0.00462 (inactive)	-1.78% (inactive)	9.5% (inactive)
CCCCOc1ccc(C(=O)Nc2ccc(N3CCN(C(=O)C(C)C)CC3)cc2)cc1	825	-3.3% (inactive)	-19.5% (inactive)	92.4%	-59.7% (inactive)	115%	-0.44 (inactive)	-1.7e-05 (inactive)	0.0053 (inactive)	13.8% (inactive)	-10.4% (inactive)
CCOC(=O)c1c(C)c(C(=O)NCC2CCCO2)c(C)n1C (stereo not drawn)	267	-2% (inactive)	-10.1% (inactive)	94.7%	-8% (inactive)	74.6%	-0.461 (inactive)	-6e-06 (inactive)	0.00685 (inactive)	14.1% (inactive)	20.9% (inactive)
COc1ccc(C)cc1NC(=O)CNC(=O)Cn1ccc2ccccc2c1=O	730	-14.1% (inactive)	-10.4% (inactive)	108%	21.2% (inactive)	96.3%	-0.461 (inactive)	-2.5e-05 (inactive)	0.0048 (inactive)	25.5% (inactive)	20.3% (inactive)
O=C(CN(c1ccc(F)cc1)S(=O)(=O)c1ccc2c(c1)OCCO2)NCC1CCCO1 (stereo not drawn)	472	0.8% (inactive)	-6.6% (inactive)	92.4%	-58.6% (inactive)	107%	-0.453 (inactive)	-4.3e-05 (inactive)	0.00466 (inactive)	17% (inactive)	24.3% (inactive)
COc1ccc(-c2noc(CCC(=O)Nc3nc4ccccc4s3)n2)cc1	540	-8.6% (inactive)	21.7% (inactive)	50.7%	-35% (inactive)	106%	-0.586 (inactive)	-3.6e-05 (inactive)	0.0103 (inactive)	-7.62% (inactive)	-8.39% (inactive)
Cc1ccc(-n2nnnc2SCC(=O)N2CCN(C(=O)c3ccco3)CC2)c(C)c1	731	-4.4% (inactive)	27.6% (inactive)	91%	-5.5% (inactive)	109%	-0.568 (inactive)	-5.4e-05 (inactive)	0.00555 (inactive)	1.61% (inactive)	10.6% (inactive)
COc1cccc(C(c2nnnn2Cc2ccccc2)N2CCN(C(=O)c3ccco3)CC2)c1OC (stereo not drawn)	414	4.3% (inactive)	5% (inactive)	69.9%	-195% (inactive)	161%	-0.473 (inactive)	-2e-05 (inactive)	0.00486 (inactive)	8.65% (inactive)	11.2% (inactive)
CCOC(=O)C1CCCN(C(=O)c2cccs2)C1 (stereo not drawn)	330	3.3% (inactive)	13.3% (inactive)	110%	22% (inactive)	104%	-0.456 (inactive)	-5e-05 (inactive)	0.0055 (inactive)	12.8% (inactive)	3.43% (inactive)
Cc1n[nH]c(C)c1S(=O)(=O)N1CCCCCC1	355	1.8% (inactive)	-0.3% (inactive)	99.2%	-12.3% (inactive)	110%	-0.488 (inactive)	1.3e-05 (inactive)	0.00614 (inactive)	1.38% (inactive)	25% (inactive)
c1ccc(-c2noc(-c3cccnc3)n2)nc1	359	-2.1% (inactive)	0.3% (inactive)	102%	-85.3% (inactive)	96.9%	-0.575 (inactive)	-4.4e-05 (inactive)	0.00712 (inactive)	0.927% (inactive)	-38.1% (inactive)
